Experiment [1] has as its system Thoracic aorta. Kind of experiment: Vasorelaxant activity in Wistar rat endothelium-intact thoracic aortic rings assessed relaxation of 30 mM KCl-induced contraction. The format is functional. In a few lines: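 Endothelium-intact thoracic aortic rings from female Wistar rats (180–220 g), equilibrated 75 min under 1.8–2.0 g tension, pH 7.4, isometric force transducer. After stable 30 mM KCl plateau (about 15 min), cumulative addition at 1, 10, 30, 50, 100 µM, or 0.1–100 µM for some compounds. EC50 = concentration giving 50% relaxation; mean ± SEM of 4–6 experiments.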

A short description of experiment [2]: Inhibition of glucose-induced insulin secretion from Wistar rat pancreatic islets assessed as residual insulin release at 50 uM after 90 mins by radioimmunological assay. The format is functional, Pancreatic islet. In a few lines:
(§1)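 Islets from adult fed Wistar rats, groups of 10 from the same batch. Preincubated 30 min at 37°C in bicarbonate salt medium with 2.8 mM glucose and 0.5% dialysed albumin, gassed O2/CO2 95:5. Then incubated 90 min at 37°C with 16.7 mM glucose plus compound. Insulin measured by radioimmunoassay against rat insulin standard. Residual secretion expressed as % of drug-free 16.7 mM glucose control.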

Experiment [3] has as its system Thoracic aorta. The experiment can be described thus: Vasorelaxant activity in Wistar rat thoracic aortic rings assessed relaxation of 80 mM KCl-induced contraction. It counts as functional. The method, boiled down: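 Female Wistar rat (180–220 g) thoracic aortic rings equilibrated 75 min at 1.8–2.0 g tension, pH 7.4. Depolarized with 80 mM KCl, then compounds added cumulatively. EC50 = concentration giving 50% relaxation of the 80 mM KCl contraction. Mean ± SEM, n = 4–5.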

For experiment [4], the system named is Thoracic aorta. The experiment can be described thus: Vasorelaxant activity in Wistar rat endothelium-denuded thoracic aortic rings assessed relaxation of 30 mM KCl-induced contraction. It counts as functional.
Experiment [5] in a line: Inhibition of glucose-induced insulin secretion from Wistar rat pancreatic islets assessed as residual insulin release at 10 uM after 90 mins by radioimmunological assay. It counts as functional, Pancreatic islet. In a few lines:
as §1

Experiment [6] relates to Thoracic aorta. Kind of experiment: Vasorelaxant activity in Wistar rat thoracic aortic rings assessed relaxation of 30 mM KCl-induced contraction in presence of KATP channel blocker glibenclamide. It counts as functional. The method, boiled down:
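Female Wistar rat thoracic aorta rings under 1.8–2.0 g resting tension, pH 7.4. Glibenclamide 10 μM present continuously in bath. Contraction by 30 mM KCl, then cumulative compound addition. EC50 = concentration relaxing the KCl contraction by 50%. Mean ± SEM, n = 3–5.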

Experiment [7] in a line: Inhibition of glucose-induced insulin secretion from Wistar rat pancreatic islets assessed as residual insulin release at 1 uM after 90 mins by radioimmunological assay. The format is functional, Pancreatic islet. The method, boiled down: as §1

In turn, `CCc1ccc2nc(NC(=O)NC(C)(C)C)sc2c1` showed an EC50 in the experiment on Thoracic aorta [1] of 25.3 µM.
For the molecule `CC(C)(C)NC(=O)Nc1nc2ccc(Br)cc2s1`, the Activity in experiment [2] is on record as 15.89%. The half-maximal effective concentration (EC50) worked out at 13 µM in the experiment with Thoracic aorta [1], 26.9 µM in the experiment on Thoracic aorta [3], 12.1 µM with Thoracic aorta [4] and 23.3 µM in the experiment with Thoracic aorta [6]. The “Residual insulin secretion (% of glucose control)” value in experiment [5] amounted to 77.97%.
As to `CC(C)(C)NC(=O)Nc1nc2ccc(C#N)cc2s1`, the EC50 in the experiment with Thoracic aorta [1] was 2.78 µM; in the experiment with Thoracic aorta [3] it was 15 µM; with Thoracic aorta [4], 4.66 µM; in the experiment on Thoracic aorta [6] it was 15.6 µM.
Turning to `CC(N/C(=N\C#N)Nc1ccncc1)C(C)(C)C` (stereo not drawn) [PINACIDIL ANHYDROUS], in experiment [2], the Activity was determined as 88.8%. Also, the figures for the EC50 with Thoracic aorta [1], in the experiment on Thoracic aorta [3] and with Thoracic aorta [6] were 0.39 µM, 92.1 µM and 8.02 µM, respectively. In addition, in experiment [7], the “Residual insulin release (% of control)” value was 97.7%.
For the molecule `CC(C)NC(=O)Nc1nc2ccc([N+](=O)[O-])cc2s1`, the Activity in experiment [2] is listed as 8.52%. The concentration giving a half-maximal response (EC50) worked out at 15.7 µM in the experiment with Thoracic aorta [1], 36.4 µM in the experiment with Thoracic aorta [3] and 17.8 µM in the experiment with Thoracic aorta [4]. The “Residual insulin secretion (% of glucose control)” value in experiment [5] is listed as 62.03%.
As to `N#Cc1ccc(NC(=O)Nc2nc3c(s2)CCCC3)cc1`, the concentration giving a half-maximal response (EC50) with Thoracic aorta [1] was over 100 µM.
Same read-out and setting: the value for `N#Cc1ccc(NC(=S)Nc2nc3c(s2)CCCC3)cc1` was over 100 µM.
The molecule `O=C(Nc1ccc(Cl)cc1)Nc1nc2c(s1)CCCC2` came in with a half-maximal effective concentration (EC50) with Thoracic aorta [1] of over 100 µM.
Still for that read-out and setting: the value for `CCc1ccc2nc(NC(=S)NCc3ccccc3)sc2c1` was over 100 µM; that for `Cc1ccc2nc(NC(=O)NC(C)C)sc2c1` was 18.5 µM; that for `O=C(Nc1nc2ccc(Br)cc2s1)Nc1ccc(C(F)(F)F)cc1Cl` was over 100 µM.
As for `O=[N+]([O-])c1cccc(NC(=S)Nc2nc3c(s2)CCCC3)c1`, the EC50 in the experiment on Thoracic aorta [1] was over 100 µM.
The same measure, in the same setting: then `CC(C)(C)NC(=O)Nc1nc2c(s1)CCCC2`, with 75.2 µM; and `CC(C)NC(=O)Nc1nc2ccccc2s1`, with 35.5 µM; and `O=C(Nc1ccc(Cl)c(C(F)(F)F)c1)Nc1nc2c(s1)CCCC2`, with over 100 µM.
The same measure, in the same setting: then `CCc1ccc2nc(NC(=O)Nc3ccc(C(F)(F)F)cc3Cl)sc2c1`, with over 100 µM.
On to `CC(C)(C)NC(=O)Nc1nc2ccc([N+](=O)[O-])cc2s1`, for which the Activity in experiment [2] worked out at 11.77%. The EC50 in the experiment with Thoracic aorta [1] came to 10.8 µM; in the experiment with Thoracic aorta [3], 31 µM; in the experiment with Thoracic aorta [4], 14.8 µM; in the experiment with Thoracic aorta [6], 19.5 µM. Further, in experiment [5], the “Residual insulin secretion (% of glucose control)” value was determined as 30.98%. Besides, the “Residual insulin release (% of control)” value in experiment [7] turned out to be 83.52%.
Regarding `CCc1ccc2nc(NC(=S)Nc3cccc([N+](=O)[O-])c3)sc2c1`, the EC50 in the experiment on Thoracic aorta [1] is over 100 µM.
For `O=C(NCc1ccccc1)Nc1nc2ccc(Br)cc2s1`, the Activity in experiment [2] amounted to 17.85%. Besides, it took 64.2 µM to reach a half-maximal effect in the experiment on Thoracic aorta [1] (EC50). For the same molecule, the “Residual insulin secretion (% of glucose control)” value in experiment [5] amounted to 82.97%.
In the case of `O=C(Nc1nc2ccc([N+](=O)[O-])cc2s1)Nc1ccc(C(F)(F)F)cc1Cl`, the EC50 in the experiment with Thoracic aorta [1] was 54.3 µM.
The same measure, in the same setting: then `CCc1ccc2nc(NC(=O)NC(C)C)sc2c1`, with 24.4 µM.
In the experiment with Thoracic aorta [1], `CC(C)NC(=O)Nc1nc2c(s1)CCCC2` came in with a concentration for a half-maximal effect (EC50) of 47.6 µM.
For the molecule `CCCCCNC(=O)Nc1nc2ccc(C#N)cc2s1`, in the experiment with Thoracic aorta [1], the EC50 was 14.8 µM.
Turning to `CCCCCNC(=O)Nc1nc2ccc([N+](=O)[O-])cc2s1`, the EC50 in the experiment with Thoracic aorta [1] was found to be 2.11 µM; in the experiment on Thoracic aorta [3], 14.2 µM; in the experiment on Thoracic aorta [4] it was 4.75 µM; in the experiment with Thoracic aorta [6], 19.6 µM.
As for `CC(C)NC(=O)Nc1nc2ccc(Br)cc2s1`, the response in the experiment on Thoracic aorta [1] was half-maximal at 22.8 µM (EC50).
Still for that read-out and setting: the value for `Cc1ccc2nc(NC(=S)NC3CCCCC3)sc2c1` was 52.1 µM; that for `Cc1ccc2nc(NC(=S)NCc3ccccc3)sc2c1` was over 100 µM.
In the experiment with Thoracic aorta [1], `CCc1ccc2nc(NC(=O)NCc3ccccc3)sc2c1` showed an EC50 of over 100 µM.
The same measure, in the same setting: the value for `CC(C)NC(=S)Nc1nc2c(s1)CCCC2` was over 100 µM.
Consider `N#Cc1ccc(NC(=O)Nc2nc3ccc(Br)cc3s2)cc1`, for which the Activity in experiment [2] is listed as 10.68%. The EC50 in the experiment on Thoracic aorta [1] was over 100 µM. In addition, in experiment [5], the “Residual insulin secretion (% of glucose control)” value is 11.03%. Further, the “Residual insulin release (% of control)” value in experiment [7] was 60.5%.
Consider `CC1=Nc2ccc(Cl)cc2S(=O)(=O)N1` [DIAZOXIDE], for which, in experiment [2], the Activity turned out to be 26.7%. The EC50 was 23.7 µM in the experiment with Thoracic aorta [1], over 100 µM with Thoracic aorta [3], 23.2 µM with Thoracic aorta [4] and over 100 µM in the experiment with Thoracic aorta [6]. The “Residual insulin secretion (% of glucose control)” value in experiment [5] amounted to 73.9%. Further, the “Residual insulin release (% of control)” value in experiment [7] is 87.5%.
Regarding `O=C(Nc1nc2ccccc2s1)Nc1ccc(C(F)(F)F)cc1Cl`, in the experiment on Thoracic aorta [1], the EC50 was over 100 µM.

As usually defined, the EC50 is the concentration giving half of the maximal effect.

The values above are taken from ChEMBL document CHEMBL3792314, “Synthesis, characterization and biological evaluation of benzothiazoles and tetrahydrobenzothiazoles bearing urea or thiourea moieties as vasorelaxants and inhibitors of the insulin releasing process” (Eur J Med Chem, 2016).
